The values below come from ChEMBL document CHEMBL1144731, “Structure-dependent inhibition of bladder and pancreatic cancer cell growth by 2-substituted glycyrrhetinic and ursolic acid derivatives” (Bioorg Med Chem Lett, 2008).

Holding throughout (type): functional, cell-based
The nature of assay [1]: Cytotoxicity against human 253JBV cells. In outline:
(§1)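 Cells seeded at 3×10^4 per well in DMEM:Ham's F-12 with 2.5% charcoal-stripped FBS and allowed 24 h to attach. Then exposed to DMSO vehicle or compound, with medium and compound renewed every 48 h. Cell number counted at set times on a Coulter particle counter. Triplicate runs; IC50 obtained by linear regression.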

Assay [2] in a line: Cytotoxicity against human KU7 cells. The method, boiled down: as §1
The test system of another assay is PANC-1. The experiment in a line: Cytotoxicity against human Panc1 cells. The method, boiled down:
as §1

A short description of assay [3]: Cytotoxicity against human Panc28 cells. The method, boiled down:
as §1

As for `COC(=O)[C@]12CC[C@@H](C)[C@H](C)[C@H]1C1=CC[C@@H]3[C@@]4(C)C=C(C(F)(F)F)C(=O)C(C)(C)[C@@H]4CC[C@@]3(C)[C@]1(C)CC2`, the 50% inhibitory concentration (IC50) was determined as 0.17 µM in assay [1], 0.47 µM in assay [2], 0.65 µM in the assay with PANC-1 and 1.13 µM in assay [3].

With `COC(=O)[C@@]1(C)CC[C@]2(C)CC[C@]3(C)[C@H](C(=O)C=C4[C@@]5(C)C=C(I)C(=O)C(C)(C)[C@@H]5CC[C@]43C)[C@@H]2C1`, the IC50 in assay [1] amounted to 3.62 µM; in assay [2] it was 2.61 µM; in the assay with PANC-1 it was 4.45 µM; in assay [3] it was 3.66 µM.

Turning to `COC(=O)[C@]12CC[C@@H](C)[C@H](C)[C@H]1C1=CC[C@@H]3[C@@]4(C)C=C(C#N)C(=O)C(C)(C)[C@@H]4CC[C@@]3(C)[C@]1(C)CC2`, the IC50 worked out at 0.17 µM in assay [1], 0.3 µM in assay [2], 0.53 µM with PANC-1 and 0.97 µM in assay [3].

Turning to `COC(=O)[C@]12CC[C@@H](C)[C@H](C)[C@H]1C1=CC[C@@H]3[C@@]4(C)C=C(I)C(=O)C(C)(C)[C@@H]4CC[C@@]3(C)[C@]1(C)CC2`, the IC50 turned out to be 4.9 µM in assay [1], 6.02 µM in assay [2], 6.91 µM in the assay with PANC-1 and 13.5 µM in assay [3].

For the molecule `CC1(C)C(=O)C(C#N)=C[C@]2(C)[C@H]3C(=O)C=C4[C@@H]5C[C@@](C)(C(=O)O)CC[C@]5(C)CC[C@@]4(C)[C@]3(C)CC[C@@H]12`, the IC50 in assay [1] was 6.1 µM; in assay [2], 5.88 µM; with PANC-1, 3.81 µM; in assay [3], 7.32 µM.

Consider `COC(=O)[C@@]1(C)CC[C@]2(C)CC[C@]3(C)C(=CC(=O)[C@@H]4[C@@]5(C)C=C(C(F)(F)F)C(=O)C(C)(C)[C@@H]5CC[C@]43C)[C@@H]2C1`, for which the half-inhibitory concentration (IC50) in assay [1] was found to be 0.67 µM; in assay [2] it was 0.38 µM; in the assay on PANC-1 it was 0.82 µM; in assay [3] it was 1.14 µM.

In the case of `COC(=O)[C@@]1(C)CC[C@]2(C)CC[C@]3(C)[C@H](C(=O)C=C4[C@@]5(C)C=C(C(F)(F)F)C(=O)C(C)(C)[C@@H]5CC[C@]43C)[C@@H]2C1`, the IC50 was determined as 0.36 µM in assay [1], 1.37 µM in assay [2], 0.68 µM with PANC-1 and 1.13 µM in assay [3].

In the case of `COC(=O)[C@@]1(C)CC[C@]2(C)CC[C@]3(C)C(=CC(=O)[C@@H]4[C@@]5(C)C=C(P(=O)(OC)OC)C(=O)C(C)(C)[C@@H]5CC[C@]43C)[C@@H]2C1`, the IC50 stood at 7.9 µM in assay [1], 3.73 µM in assay [2], 6.11 µM in the assay on PANC-1 and 8.14 µM in assay [3].

As for `COC(=O)[C@@]1(C)CC[C@]2(C)CC[C@]3(C)C(=CC(=O)[C@@H]4[C@@]5(C)C=C(S(C)(=O)=O)C(=O)C(C)(C)[C@@H]5CC[C@]43C)[C@@H]2C1`, the IC50 turned out to be 12 µM in assay [1], 3.34 µM in assay [2], 7.69 µM in the assay with PANC-1 and 9.75 µM in assay [3].

For `COC(=O)[C@@]1(C)CC[C@]2(C)CC[C@]3(C)C(=CC(=O)[C@@H]4[C@@]5(C)C=C(I)C(=O)C(C)(C)[C@@H]5CC[C@]43C)[C@@H]2C1`, the IC50 in assay [1] came to 2.67 µM; in assay [2], 3.04 µM; in the assay with PANC-1, 4.08 µM; in assay [3] it was 12.8 µM.

As for `COC(=O)[C@@]1(C)CC[C@]2(C)CC[C@]3(C)C(=CC(=O)[C@@H]4[C@@]5(C)C=C(C#N)C(=O)C(C)(C)[C@@H]5CC[C@]43C)[C@@H]2C1`, the half-inhibitory concentration (IC50) stood at 0.25 µM in assay [1], 1.59 µM in assay [2], 1.22 µM in the assay on PANC-1 and 1.8 µM in assay [3].

For `COC(=O)[C@]12CC[C@@H](C)[C@H](C)[C@H]1C1=CC[C@@H]3[C@@]4(C)CC[C@H](O)C(C)(C)[C@@H]4CC[C@@]3(C)[C@]1(C)CC2` [METHYL URSOLATE], the 50% inhibitory concentration (IC50) in assay [1] was 6.13 µM; in assay [2], 8.95 µM; in the assay with PANC-1 it was 11.8 µM; in assay [3], 10.6 µM.
